14 compounds from ChEMBL document CHEMBL2150947, “Pyrazolopyridine inhibitors of B-Raf(V600E). Part 4: rational design and kinase selectivity profile of cell potent type II inhibitors” (Bioorg Med Chem Lett, 2012) can be followed below.

Assay [1] concerns the target T1, Serine/threonine-protein kinase B-raf (Homo sapiens, UniProt P15056, V600E). The assay is described as follows: Inhibition of full length B-Raf V600E mutant.
Assay [2] concerns the target T1, Serine/threonine-protein kinase B-raf. As to the kind of experiment: Inhibition of B-Raf V600E mutant in human Malme-3M cells assessed as ERK phosphorylation. The assay is classed as cell-based. Put shortly:
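Mechanistic cellular read-out: inhibition of basal ERK phosphorylation in Malme-3M melanoma cells; IC50 taken as the mean of at least two experiments.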

SMILES strings stand for the structures. Bounds are passed on as bounds.

T1 sequence (P15056 2-766 V600E limits assumed): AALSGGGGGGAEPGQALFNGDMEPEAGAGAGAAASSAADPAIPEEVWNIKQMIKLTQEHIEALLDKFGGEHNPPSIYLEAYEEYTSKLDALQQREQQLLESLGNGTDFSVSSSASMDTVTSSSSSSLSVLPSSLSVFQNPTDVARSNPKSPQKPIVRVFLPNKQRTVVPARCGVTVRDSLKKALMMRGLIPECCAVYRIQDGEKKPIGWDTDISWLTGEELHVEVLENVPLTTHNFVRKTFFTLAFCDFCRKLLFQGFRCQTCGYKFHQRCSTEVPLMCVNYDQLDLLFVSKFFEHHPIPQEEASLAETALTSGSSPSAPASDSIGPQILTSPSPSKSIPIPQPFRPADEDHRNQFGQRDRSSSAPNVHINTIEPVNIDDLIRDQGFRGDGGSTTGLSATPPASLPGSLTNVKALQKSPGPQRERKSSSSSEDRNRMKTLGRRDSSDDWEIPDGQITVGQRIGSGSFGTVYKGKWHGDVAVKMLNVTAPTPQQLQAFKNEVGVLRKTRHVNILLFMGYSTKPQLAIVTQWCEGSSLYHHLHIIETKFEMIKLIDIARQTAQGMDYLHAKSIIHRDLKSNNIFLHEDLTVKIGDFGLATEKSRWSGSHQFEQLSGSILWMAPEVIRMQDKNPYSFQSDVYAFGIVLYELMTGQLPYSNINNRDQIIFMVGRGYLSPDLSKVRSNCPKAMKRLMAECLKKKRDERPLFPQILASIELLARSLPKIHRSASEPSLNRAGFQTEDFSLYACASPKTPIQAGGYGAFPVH

For the compound `COc1n[nH]c2ncc(NC(=O)c3cc(C(=O)Nc4cccc(C(F)(F)F)c4)ccc3C)cc12`, the values for the IC50 in assay [1] and in assay [2] were 6.6 nM and 52 nM, respectively. In the same order, the values of `COc1n[nH]c2ncc(NC(=O)c3cc(NC(=O)c4cccc(C(C)(C)C#N)c4)ccc3C)cc12` are 1.9 nM and 18 nM. In the same order, the values of `COc1n[nH]c2ncc(NC(=O)c3cc(NC(=O)c4ccc(Cl)c(C(F)(F)F)c4)ccc3F)cc12` are 1.3 nM and 96 nM. Taken in the same sequence, the figures for `COc1n[nH]c2ncc(NC(=O)c3cc(NC(=O)c4cccc(C(C)(C)C#N)c4)ccc3F)cc12` were 1 nM and 20 nM. With `COc1n[nH]c2ncc(NC(=O)c3c(F)ccc(NC(=O)c4ccccc4)c3F)cc12`, the values for the IC50 in assay [1] and in assay [2] were 39 nM and more than 12000 nM, respectively. Taken in the same sequence, the figures for `COc1n[nH]c2ncc(NC(=O)c3cc(NC(=O)c4cccc(C(C)(C)C#N)c4)ccc3Cl)cc12` were 1.2 nM and 22 nM. On to `COc1n[nH]c2ncc(NC(=O)c3cccc(NC(=O)c4cccc(C(C)(C)C#N)c4)c3)cc12`, for which the 50% inhibitory concentration (IC50) in assay [1] worked out at 0.9 nM; in assay [2] it was 140 nM. Taken in the same sequence, the figures for `O=C(Nc1ccccc1)Nc1cccc(C(=O)Nc2cnc3[nH]ncc3c2)c1` were 0.7 nM and more than 10000 nM. In the case of `COc1n[nH]c2ncc(NC(=O)c3cccc(C(=O)Nc4ccccc4)c3)cc12`, the IC50 in assay [1] is 80 nM; in assay [2] it was more than 10000 nM. Taken in the same sequence, the figures for `COc1n[nH]c2ncc(NC(=O)c3cccc(NC(=O)c4cccc(C(C)(C)C#N)c4)c3F)cc12` were 5.1 nM and 1800 nM. As for `COc1n[nH]c2ncc(NC(=O)c3c(F)ccc(NC(=O)c4cccc(C(C)(C)C#N)c4)c3F)cc12`, the IC50 in assay [2] was determined as 180 nM. As for `CC(C)(C#N)c1cccc(C(=O)Nc2ccc(F)c(C(=O)Nc3cnc4[nH]ncc4c3)c2F)c1`, the IC50 in assay [1] was found to be 3.5 nM; in assay [2], 430 nM. Consider `CC(C)(C#N)c1cccc(C(=O)Nc2ccc(F)c(C(=O)Nc3cnc4[nH]ccc4c3)c2F)c1`, for which the IC50 came out at 6.8 nM in assay [1] and 440 nM in assay [2].

`CC(C)(C#N)c1cccc(C(=O)Nc2ccc(F)c(C(=O)Nc3cnc4[nH]nc(C5CC5)c4c3)c2F)c1`: the IC50 in assay [1] was 3 nM; in assay [2] it was 520 nM.
